Compound activity (PubChem)
This is a sample that favours compounds with a hit; in the whole collection about 3.1% have one here.
ATG4B inh: ATG4B protease inhibitors, primary screen, biochemical, fluorescence, uHTS. Cysteine protease ATG4B (Homo sapiens), Q9Y4P1. ATG4B cleavage of LC3-PLA2, NBD-HPC fluorescence, 1 h. inhibition, % at 8.33 µM. hit rate 0.51% among 340,000. AID 504462, 2011; in the data active = inhibition above about 40%
MBD2 inh: inhibitors of MBD2 binding to methylated DNA, primary screen, biochemical, TR-FRET, DNA-binding domain, human. inhibition, % at 4.4 µM. MBD2 binding to methylated oligonucleotide. AID 686964, 2013. Methyl-CpG-binding domain protein 2 (Homo sapiens), Q9UBB5. hit rate 0.31% among 370,000; in the data active = inhibition above about 13%
LEDGF integ inh: blockers of LEDGF/p75-dependent integrase strand transfer – biochemical, TR-FRET, high throughput, primary screen | TR-FRET IN-LEDGF/p75 DNA integration, Eu/Cy5 | HIV-1 integrase (with human LEDGF/p75) | hit rate 0.64% among 370,000 | AID 743269, 2014 | inhibition, % at 3.7 µM;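 active = inhibition above the screen-wide mean plus 3 SD, cut at about 13% in these data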;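 note: signal is the Cy5 over europium emission ratio at 671 and 618 nm; 0% = plate median of compound wells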
UHRF1 MBD2 ctr: UHRF1 methylated DNA binding inhibitors, primary screen, counter-screen for MBD2 inhibitor project, biochemical, TR-FRET, human UHRF1, single concentration | E3 ubiquitin-protein ligase UHRF1 (Homo sapiens), Q96T88 | UHRF1 binding to methylated oligo | inhibition, % at 4.4 µM | hit rate 0.75% among 370,000 | AID 687016, 2013; in the data active = inhibition above about 21%;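 note: UHRF1 SRA domain binding a hemimethylated CpG hairpin DNA probe; 0% = median of test compound wells and 100% = reference inhibitor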
Target sequence (Q96T88 whole entry, looked up, the tested form may be a part): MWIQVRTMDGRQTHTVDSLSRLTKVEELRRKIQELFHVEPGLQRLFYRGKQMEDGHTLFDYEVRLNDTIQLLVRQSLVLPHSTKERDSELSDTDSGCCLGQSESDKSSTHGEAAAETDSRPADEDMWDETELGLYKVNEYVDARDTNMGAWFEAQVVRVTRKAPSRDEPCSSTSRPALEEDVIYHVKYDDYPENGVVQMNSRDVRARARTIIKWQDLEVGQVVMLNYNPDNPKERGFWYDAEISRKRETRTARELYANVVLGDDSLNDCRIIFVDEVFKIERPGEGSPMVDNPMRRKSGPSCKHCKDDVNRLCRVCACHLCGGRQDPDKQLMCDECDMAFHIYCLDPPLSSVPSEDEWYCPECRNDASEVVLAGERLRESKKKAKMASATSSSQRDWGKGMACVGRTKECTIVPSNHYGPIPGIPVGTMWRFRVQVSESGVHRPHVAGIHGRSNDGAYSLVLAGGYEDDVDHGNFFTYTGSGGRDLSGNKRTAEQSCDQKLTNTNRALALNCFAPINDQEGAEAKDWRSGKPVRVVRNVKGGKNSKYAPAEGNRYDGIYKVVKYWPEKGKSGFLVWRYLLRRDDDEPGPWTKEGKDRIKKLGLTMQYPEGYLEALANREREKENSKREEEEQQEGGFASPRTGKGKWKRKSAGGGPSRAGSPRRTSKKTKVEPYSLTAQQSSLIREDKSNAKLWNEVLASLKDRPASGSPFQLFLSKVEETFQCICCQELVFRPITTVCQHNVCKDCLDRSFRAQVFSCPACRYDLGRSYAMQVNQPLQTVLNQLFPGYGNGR
rCAG RNA binder: binders of r(CAG) RNA repeats, primary screen, biochemical, fluorescence; r(CAG) RNA repeat, TO-PRO-1 dye displacement fluorescence; inhibition, % at 3 µM; hit rate 1.3% among 370,000;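 active = inhibition above the plate cutoff, the mean of all test compounds on that plate plus 3 SD, cut at about 35% in these data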;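 note: 0% = DMSO alone and 100% = 100 µM mitoxantrone as full dye displacement; higher means more dye released from RNA so lower well fluorescence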
CSN inh: inhibitors of CSN-mediated cullin deneddylation, primary screen, biochemical, fluorescence polarization, uHTS; COP9 signalosome complex subunit 5 (Homo sapiens), Q92905; Purified CSN, SCF-Nedd8-OG deneddylation; inhibition, % at 12.5 µM; hit rate 0.38% among 360,000;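 active = pattern-corrected inhibition above about 35%, with an unprinted fluorescence ratio check between 0.5 and 1.5, limit read from the data, passing the limit was not always enough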;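 note: 0% = enzyme with substrate and 100% = substrate without enzyme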
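test system = HEK293T-derived human Csn5 enzyme | amount = 0.24 nM Csn5 enzyme, final concentration | medium = Tris/NaCl/DTT buffer, pH 7.5 | schedule = 90 min reaction at room temperature | signal = FP | evaluation = inhibition of Csn5 cleavage, % | compound dosing = single dose of 12.5 µM compound with 0.25% DMSO | probe or stimulus = 10 nM SCFSkp2-Nedd8OG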
IN multimer up: HIV-1 IN multimer formation enhancers, counter-screen for LEDGF/p75 integration inhibitor project, biochemical, TR-FRET; shares compounds with LEDGF integ inh; TR-FRET HIV-1 integrase multimerization; activation, % at 7.7 µM; hit rate 17% among 2,000; AID 1053131, 2014; in the data active = activation above about 8.9%
TR-FRET interf: TR-FRET optical interference artefacts, confirmation, artefact control for LEDGF/p75-dependent integration inhibitor project, biochemical, HIV-1 IN multimerization; shares compounds with LEDGF integ inh; inhibition, % at 7.7 µM; 2,000 tested, under 10 active; TR-FRET optical interference counterscreen;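 active = inhibition above the mean over all tested compounds plus 3 SD, which no compound reached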;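 note: 0% = integrase with antibodies and DMSO and 100% = antibodies without integrase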
IN-LEDGF confirm: inhibitors of HIV-1 IN-LEDGF/p75 DNA integration, confirmation, biochemical, TR-FRET. hit rate 36% among 2,000. inhibition, % at 3.7 µM. TR-FRET LEDGF/p75-dependent HIV-1 integration. shares compounds with LEDGF integ inh; in the data active = inhibition above about 14%
* marks the source's active call; other numbers are inactive results; . = no result given.

SMILES	ATG4B inh	MBD2 inh	LEDGF integ inh	UHRF1 MBD2 ctr	rCAG RNA binder	CSN inh	IN multimer up	TR-FRET interf	IN-LEDGF confirm
COC/C=C/C1=CC2=CC(=O)C(C)(OC(=O)c3cnc4ccccc4n3)C(=O)C2=CN1Cc1ccccc1 (stereo unspecified)	4	-7	15*	-3	16	-3	4	-14	11
C(=Nc1ccc(N2CCOCC2)cc1)c1c[nH]c2ccccc12	-5	-8	23*	-2	-4	104	-1	3	7
CCCCCCCCCSc1n[nH]c(N)n1	-9	-5	46*	0	-4	-3	-1	2	-4
NC(=O)CSCc1cccc(Br)c1	15	-3	33*	-3	1	5	0	0	5
COC(=O)C1CN(CCO)CCS(=O)(=O)N1Cc1cn(Cc2cccc(Cl)c2)nn1 (stereo unspecified)	.	-3	1	1	4	.	.	.	.
CN(C)CCn1nnnc1SCC1=C(C(=O)O)N2C(=O)[C@@H](NC(=O)Cc3csc(N)n3)[C@H]2SC1	-7	9	24*	39*	17	-3	6	-28	19*
CCNC(=O)c1ccccc1SCc1ccccc1	-3	4	14*	9	1	-5	-2	6	-5
CCC(CNc1cc(OC)cc2cccnc12)NC1CCCCC1 (stereo unspecified)	2	-16	58*	9	3	-33	6	-22	76*
COC(=O)c1cc(C(c2ccccc2O)C2CCC(C)(C)O2)n2ccccc12 (stereo unspecified)	.	8	-2	0	3	.	.	.	.
Cc1nn(-c2ccccc2)c2sc(C(=O)N3CCN(S(=O)(=O)c4ccc(Br)s4)CC3)cc12	.	-1	-2	-1	8	.	.	.	.
c1ccc(Cn2c(SC3CCCCC3)nnc2-c2cccnc2)cc1	.	0	-2	-2	-2	.	.	.	.
COc1cc(-c2cc(C(=O)Nc3ccc(O)cc3)c3ccccc3n2)cc(OC)c1OC	-6	3	3	-4	8	5	.	.	.
C(=N\NC1=Nc2cccc3cccc1c23)/c1ccccc1	-24	0	19*	1	6	6	0	-1	-7
CC1CCC2(CCC(=O)N2CCCOC(=O)c2ccccc2)CC1 (stereo unspecified)	.	0	0	-2	-3	.	.	.	.
CCCCN(CCCC)c1nc2ccccc2nc1NS(=O)(=O)c1ccc(NC(C)=O)cc1	-9	2	0	2	4	-4	.	.	.
COc1ccc(CN2C(=O)[C@@](O)(c3cccn3C)c3cc(Br)ccc32)cc1	.	-3	5	0	3	.	.	.	.
C=CCN1C(=O)[C@@H](CC(=O)N2CCSCC2)[C@]2(C(=O)OCC)CCCCC/C=C/12	.	-2	4	0	2	.	.	.	.
COc1ccc(OC)c(CNC(=O)CCNC(=O)Cn2ccc3ccccc3c2=O)c1	-3	-2	47*	3	-3	-2	-1	4	3
